# ChEMBL document CHEMBL4706620, “Design, synthesis, biological activity evaluation of 3-(4-phenyl-1H-imidazol-2-yl)-1H-pyrazole derivatives as potent JAK 2/3 and aurora A/B kinases multi-targeted inhibitors” (Eur J Med Chem, 2021)
# The source made the active and inactive calls. The calls are words filed in the database; no cut-off is given here.
# How the values were obtained:
# HCT-116 [1] = experiment: Cell cycle arrest in human HCT116 cells assessed as accumulation of diploid cells at S phase at 1 uM incubated for 48 hrs by propidium iodide staining based flow cytometric analysis (reference value: 11.92 %); type: functional
# HCT-116 [2] = experiment: Cell cycle arrest in human HCT116 cells assessed as accumulation of diploid cells at G2 phase at 20 uM incubated for 48 hrs by propidium iodide staining based flow cytometric analysis (reference value: 10.46 %); type: functional
# HCT-116 [3] = experiment: Cell cycle arrest in human HCT116 cells assessed as accumulation of diploid cells at G2 phase at 10 uM incubated for 48 hrs by propidium iodide staining based flow cytometric analysis (reference value: 10.46 %); type: functional
# HCT-116 [4] = experiment: Cell cycle arrest in human HCT116 cells assessed as accumulation of diploid cells at S phase at 10 uM incubated for 48 hrs by propidium iodide staining based flow cytometric analysis (reference value: 11.92 %); type: functional
# HCT-116 [5] = experiment: Cell cycle arrest in human HCT116 cells assessed as accumulation of diploid cells at G1 phase at 20 uM incubated for 48 hrs by propidium iodide staining based flow cytometric analysis (reference value: 77.62 %); type: functional
# Homo sapiens [6] = species: Homo sapiens; experiment: Selectivity for JAK2 (unknown origin) over Aurora A (unknown origin)
# K562 [7] = experiment: Cell cycle arrest in human K562 cells assessed as accumulation of diploid cells at G2 phase at 20 uM incubated for 48 hrs by propidium iodide staining based flow cytometric analysis (reference value: 7.73 %); type: functional
# HCT-116 [8] = experiment: Cell cycle arrest in human HCT116 cells assessed as accumulation at […] phase at 20 uM incubated for 48 hrs by propidium iodide staining based flow cytometric analysis (reference value: 2.01 %); type: functional
# [9] = Cytotoxicity against HCoEpiC assessed as reduction in cell growth measured after 72 hrs by CCK8 assay; conditions: Homo sapiens
# Homo sapiens [10] = species: Homo sapiens; experiment: Selectivity for JAK3 (unknown origin) over Aurora B (unknown origin)
# K562 [11] = experiment: Cell cycle arrest in human K562 cells assessed as accumulation at […] phase at 10 uM incubated for 48 hrs by propidium iodide staining based flow cytometric analysis (reference value: 1.90 %); type: functional
# Homo sapiens [12] = species: Homo sapiens; experiment: Selectivity for JAK2 (unknown origin) over Aurora B (unknown origin)
# Aurora kinase B = Aurora kinase B (Homo sapiens, UniProt Q96GD4); experiment: Inhibition of Aurora B phosphorylation in human K562 cells incubated for 48 hrs by Western blot analysis; type: cell-based; conditions: dose 1-20 µM
# In short: (§1)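 K562 or HCT116 cells treated 48 h at 1, 10 and 20 µM alongside untreated control; lysed in cold RIPA, protein by BCA, SDS-PAGE, nitrocellulose transfer, 5% milk block, primary antibody overnight at 4 °C, secondary 1 h; p-Aurora A, p-Aurora B, p-STAT3, p-STAT5 probed with GAPDH loading control.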
# [13] = molecular target: T1, Tyrosine-protein kinase JAK3 (Homo sapiens, UniProt P52333); experiment: Inhibition of JAK3 (unknown origin) incubated for 40 mins in presence of ATP by Kinase-glo luminescence assay
# T1 sequence (P52333 whole entry): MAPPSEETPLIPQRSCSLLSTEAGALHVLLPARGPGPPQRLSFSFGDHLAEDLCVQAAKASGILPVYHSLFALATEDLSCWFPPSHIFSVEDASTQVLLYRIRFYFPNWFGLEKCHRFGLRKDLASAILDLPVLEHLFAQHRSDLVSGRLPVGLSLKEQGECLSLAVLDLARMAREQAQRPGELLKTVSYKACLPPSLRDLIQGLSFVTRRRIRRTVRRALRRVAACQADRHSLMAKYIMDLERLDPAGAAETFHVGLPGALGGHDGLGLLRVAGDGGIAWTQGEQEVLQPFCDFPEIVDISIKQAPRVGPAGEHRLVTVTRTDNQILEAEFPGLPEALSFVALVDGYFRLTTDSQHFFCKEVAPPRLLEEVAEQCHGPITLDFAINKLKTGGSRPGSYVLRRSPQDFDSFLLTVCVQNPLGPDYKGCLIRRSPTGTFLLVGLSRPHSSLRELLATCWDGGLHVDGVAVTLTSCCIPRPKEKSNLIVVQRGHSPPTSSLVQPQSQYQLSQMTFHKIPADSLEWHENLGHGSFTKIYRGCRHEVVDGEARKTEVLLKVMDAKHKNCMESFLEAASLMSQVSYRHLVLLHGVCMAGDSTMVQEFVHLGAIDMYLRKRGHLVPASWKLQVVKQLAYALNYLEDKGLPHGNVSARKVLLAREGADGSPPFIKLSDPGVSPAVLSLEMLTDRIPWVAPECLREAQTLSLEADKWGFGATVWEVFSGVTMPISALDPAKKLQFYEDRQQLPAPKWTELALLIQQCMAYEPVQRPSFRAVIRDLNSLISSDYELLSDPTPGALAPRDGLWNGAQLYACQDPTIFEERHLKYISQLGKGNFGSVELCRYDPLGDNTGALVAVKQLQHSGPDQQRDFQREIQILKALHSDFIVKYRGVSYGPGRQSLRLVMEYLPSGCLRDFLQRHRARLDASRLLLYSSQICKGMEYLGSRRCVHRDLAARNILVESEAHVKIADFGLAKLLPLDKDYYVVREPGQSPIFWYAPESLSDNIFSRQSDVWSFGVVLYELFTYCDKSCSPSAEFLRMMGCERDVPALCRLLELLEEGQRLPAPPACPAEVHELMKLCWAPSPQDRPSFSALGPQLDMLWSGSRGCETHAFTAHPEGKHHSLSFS
# K562 [14] = experiment: Cell cycle arrest in human K562 cells assessed as accumulation at […] phase at 20 uM incubated for 48 hrs by propidium iodide staining based flow cytometric analysis (reference value: 1.90 %); type: functional
# HCT-116 [15] = experiment: Cell cycle arrest in human HCT116 cells assessed as accumulation of diploid cells at G1 phase at 1 uM incubated for 48 hrs by propidium iodide staining based flow cytometric analysis (reference value: 77.62 %); type: functional
# K562 [16] = experiment: Cell cycle arrest in human K562 cells assessed as accumulation of diploid cells at G1 phase at 1 uM incubated for 48 hrs by propidium iodide staining based flow cytometric analysis (reference value: 56.33 %); type: functional
# JAK2/JAK3 (Homo sapiens) [17] = molecular target: T2, JAK2/JAK3 (Homo sapiens) (UniProt P52333+O60674); experiment: Inhibition of JAK2/3 in human HCT116 cells assessed as inhibition of STAT5 phosphorylation at 1 to 20 uM measured after 48 hrs by Western blot analysis; type: cell-based; conditions: HCT-116, dose 1-20 µM; in short: as §1
# K562 [18] = experiment: Cell cycle arrest in human K562 cells assessed as accumulation of diploid cells at G1 phase at 20 uM incubated for 48 hrs by propidium iodide staining based flow cytometric analysis (reference value: 56.33 %); type: functional
# JAK2/JAK3 (Homo sapiens) [19] = molecular target: T2, JAK2/JAK3 (Homo sapiens); experiment: Inhibition of JAK2/3 in human K562 cells assessed as inhibition of STAT3 phosphorylation at 1 to 20 uM measured after 48 hrs by Western blot analysis; type: cell-based; conditions: dose 1-20 µM; in short: as §1
# T2 sequence (O60674 whole entry, looked up, one chain of several): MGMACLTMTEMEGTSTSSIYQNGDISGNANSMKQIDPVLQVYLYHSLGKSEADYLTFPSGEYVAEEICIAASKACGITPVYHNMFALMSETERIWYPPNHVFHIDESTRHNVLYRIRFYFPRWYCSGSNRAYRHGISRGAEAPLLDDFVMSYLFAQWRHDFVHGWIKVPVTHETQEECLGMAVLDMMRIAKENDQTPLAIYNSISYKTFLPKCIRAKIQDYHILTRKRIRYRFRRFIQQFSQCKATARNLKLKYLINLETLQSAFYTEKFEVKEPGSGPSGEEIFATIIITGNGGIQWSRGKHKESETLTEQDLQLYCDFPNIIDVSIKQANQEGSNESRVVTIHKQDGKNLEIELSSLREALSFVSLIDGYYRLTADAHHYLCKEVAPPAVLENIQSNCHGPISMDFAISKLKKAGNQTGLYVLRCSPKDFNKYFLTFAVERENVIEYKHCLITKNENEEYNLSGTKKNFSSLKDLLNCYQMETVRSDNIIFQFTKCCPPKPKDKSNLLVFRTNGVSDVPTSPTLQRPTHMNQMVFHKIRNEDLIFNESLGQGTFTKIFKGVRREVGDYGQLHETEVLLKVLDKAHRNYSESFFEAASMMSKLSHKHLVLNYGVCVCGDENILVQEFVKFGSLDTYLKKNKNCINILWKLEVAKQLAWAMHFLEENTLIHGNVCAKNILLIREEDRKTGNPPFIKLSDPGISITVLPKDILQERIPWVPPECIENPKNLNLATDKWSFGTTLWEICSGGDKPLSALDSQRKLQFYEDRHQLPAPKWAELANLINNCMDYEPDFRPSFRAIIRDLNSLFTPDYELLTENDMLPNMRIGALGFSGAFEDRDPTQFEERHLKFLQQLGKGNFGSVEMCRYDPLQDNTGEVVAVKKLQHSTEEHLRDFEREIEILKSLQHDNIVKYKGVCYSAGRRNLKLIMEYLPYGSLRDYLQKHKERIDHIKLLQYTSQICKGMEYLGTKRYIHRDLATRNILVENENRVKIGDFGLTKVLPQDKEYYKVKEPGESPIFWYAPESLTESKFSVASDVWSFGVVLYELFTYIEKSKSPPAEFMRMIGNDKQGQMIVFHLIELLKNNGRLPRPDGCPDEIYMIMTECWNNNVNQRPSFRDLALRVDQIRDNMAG
# Chain of Aurora kinase B (Q96GD4 whole entry): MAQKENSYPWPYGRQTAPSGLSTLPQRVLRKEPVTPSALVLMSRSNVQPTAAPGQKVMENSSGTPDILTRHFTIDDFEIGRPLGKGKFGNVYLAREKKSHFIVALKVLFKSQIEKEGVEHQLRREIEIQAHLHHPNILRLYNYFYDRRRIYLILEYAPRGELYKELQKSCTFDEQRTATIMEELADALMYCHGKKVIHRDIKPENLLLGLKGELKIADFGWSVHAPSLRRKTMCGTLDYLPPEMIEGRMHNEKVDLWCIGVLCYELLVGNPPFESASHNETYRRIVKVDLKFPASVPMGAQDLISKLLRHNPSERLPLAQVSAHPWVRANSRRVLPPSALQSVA
compound,measurement,setting,value
O=C(Nc1c[nH]nc1-c1nc(-c2ccc(CN3CCOCC3)cc2)c[nH]1)c1cccc(Cl)c1,Activity,HCT-116 [1],14.46%
same,Activity,HCT-116 [2],24.55%
same,Activity,HCT-116 [3],16.16%
same,Activity,HCT-116 [4],17.27%
same,Activity,HCT-116 [5],57.52%
same,Selectivity ratio,Homo sapiens [6],20
same,Activity,K562 [7],19%
same,Activity,HCT-116 [8],1.98%
same,IC50,[9],31.5 µM
same,Selectivity ratio,Homo sapiens [10],20
same,Activity,K562 [11],2.09%
same,Selectivity ratio,Homo sapiens [12],20
same,inhibition,Aurora kinase B,Dose-dependent effect
same,IC50,[13],0.057 µM
same,Activity,K562 [14],2.06%
same,Activity,HCT-116 [15],72.2%
same,Activity,K562 [16],56.05%
same,inhibition,JAK2/JAK3 (Homo sapiens) [17],Active
same,Activity,K562 [18],45.9%
same,inhibition,JAK2/JAK3 (Homo sapiens) [19],Active
